Test results from ChEMBL document CHEMBL4196090, “Design, synthesis and biological evaluation of piperazinyl-β-carbolinederivatives as anti-leishmanial agents” (Eur J Med Chem, 2018).

Tests used:
[1] = Selectivity index, ratio of CC50 for human HeLa cells to EC50 for Leishmania infantum JPCM5 MCAN/ES/98/LLM-87 promastigotes; type: toxicity; conditions: read-out: Ratio CC50/EC50
How it was run: (§1)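 Selectivity index computed as CC50 (HeLa, Alamar blue) divided by EC50 for the respective parasite stage.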

[2] = system: Leishmania donovani; assay: Antileishmanial activity against Leishmania donovani LdBOB axenic amastigotes after 72 hrs by alamar blue assay; type: functional, organism-based
How it was run: (§2)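 Axenic amastigotes (L. donovani LdBOB; L. infantum clone JPCM5, grown at 26 °C in HOMEM) incubated 72 h with compounds. Viability read by Alamar blue; EC50 determined.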

[3] = system: Leishmania infantum; assay: Antileishmanial activity against Leishmania infantum JPCM5 MCAN/ES/98/LLM-87 axenic amastigotes after 72 hrs by alamar blue assay; type: functional, organism-based; conditions: MCAN/ES/98/LLM-87, 72 h; how it was run: as §2
[4] = Selectivity index, ratio of CC50 for human HeLa cells to EC50 for Leishmania donovani LdBOB axenic amastigotes; type: toxicity; conditions: read-out: Ratio CC50/EC50; how it was run: as §1
[5] = Selectivity index, ratio of CC50 for human HeLa cells to EC50 for Leishmania donovani promastigotes; type: toxicity; conditions: read-out: Ratio CC50/EC50; how it was run: as §1
[6] = Selectivity index, ratio of CC50 for human HeLa cells to EC50 for Leishmania infantum JPCM5 MCAN/ES/98/LLM-87 axenic amastigotes; type: toxicity; conditions: read-out: Ratio CC50/EC50; how it was run: as §1
[7] = Cytotoxicity against human HeLa cells after 65 hrs by alamar blue assay; type: cell-based
How it was run: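 HeLa cells first screened at 500 µM. Active compounds then tested for CC50: cells seeded at 2 × 10^4/well, exposed to compound 65 h, then Alamar Blue added for a further 5 h.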

[8] = Selectivity index, ratio of CC50 for human HeLa cells to EC50 for Leishmania donovani LdBOB amastigotes infected in human THP1 cells; type: toxicity, cell-based; conditions: read-out: Ratio CC50/EC50; how it was run: as §1
[9] = system: Leishmania infantum; assay: Selectivity ratio of EC50 for antileishmanial activity against Leishmania infantum JPCM5 MCAN/ES/98/LLM-87 promastigotes to EC50 for antileishmanial activity against Leishmania infantum JPCM5 MCAN/ES/98/LLM-87 amastigotes; type: functional
[10] = system: Leishmania donovani; assay: Antileishmanial activity against Leishmania donovani LdBOB amastigotes infected in human THP1 cells after 72 hrs by Giemsa staining based microscopic method; type: functional, organism-based; conditions: THP-1, 72 h
How it was run: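 THP-1 cells, kept in MEM plus 10% FBS, plated at 20,000/well with 10 nM PMA, 37 °C, 5% CO2, 75 h. Washed in PBS with 1 mM CaCl2, 0.5 mM MgCl2, 0.1% BSA. Infected with axenic LdBOB amastigotes at MOI 5 for 18 h, washed, serial compound dilutions for 72 h. Methanol fixation, Giemsa stain, ~200 macrophages/well counted. % infection vs untreated control (100%) gives EC50.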

[11] = system: Leishmania donovani; assay: Antileishmanial activity against Leishmania donovani promastigotes after 72 hrs by alamar blue assay; type: functional, organism-based
How it was run: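 L. donovani promastigotes grown at 26 °C in M199 plus 10% heat-inactivated FCS. Exposed to serial compound dilutions for 72 h, then Alamar blue read-out to give EC50.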

[12] = system: Leishmania infantum; assay: Antileishmanial activity against Leishmania infantum JPCM5 MCAN/ES/98/LLM-87 promastigotes after 72 hrs by alamar blue assay; type: functional, organism-based; conditions: MCAN/ES/98/LLM-87, 72 h
How it was run: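 L. infantum JPCM5 promastigotes grown at 26 °C in HOMEM. Exposed to serial compound dilutions for 72 h, then Alamar blue read-out to give EC50.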

[13] = system: Leishmania infantum; assay: Potency index, ratio of pentamidine EC50 to compound EC50 for antileishmanial activity against Leishmania infantum JPCM5 MCAN/ES/98/LLM-87 promastigotes; type: functional
[14] = system: Leishmania infantum; assay: Potency index, ratio of miltefosine EC50 to compound EC50 for antileishmanial activity against Leishmania infantum JPCM5 MCAN/ES/98/LLM-87 promastigotes; type: functional

EC50 [10] | Structure (SMILES) | selectivity ratio [1] | EC50 [2] | EC50 [3] | selectivity ratio [4] | selectivity ratio [5] | selectivity ratio [6] | CC50 at 65 h [7] | selectivity ratio [8] | Ratio EC50 [9] | EC50 [11] | EC50 [12] | Ratio EC50 [13] | Ratio EC50 [14]
9.2 µM | COc1ccc(N2CCN(C(=O)c3cc4c([nH]c5ccccc54)c(-c4ccccc4)n3)CC2)cc1 | > 55.1 | 2.8 µM | 5.2 µM | > 179 | > 79.1 | > 96.2 | > 500 µM | > 54.4 | 2 - 5 | 6.32 µM | 9.07 µM | – | –
9.6 µM | Cc1ccccc1N1CCN(C(=O)c2cc3c([nH]c4ccccc43)c(-c3ccccc3)n2)CC1 | > 13.8 | 6 µM | – | > 83.3 | > 39.7 | – | > 500 µM | > 52.1 | – | 12.6 µM | 36.2 µM | – | –
21.5 µM | O=C(c1cc2c([nH]c3ccccc32)c(-c2ccccc2)n1)N1CCN(c2ccc([N+](=O)[O-])cc2)CC1 | > 25.5 | 11.8 µM | 24.8 µM | > 42.4 | > 39.1 | > 20.2 | > 500 µM | > 23.3 | – | 12.8 µM | 19.8 µM | – | –
6.4 µM | O=C(c1cc2c([nH]c3ccccc32)c(-c2ccccc2)n1)N1CCN(c2cccc(Cl)c2Cl)CC1 | > 46.7 | 5.7 µM | 2.9 µM | > 87.7 | > 71.9 | > 172 | > 500 µM | > 78.1 | 2 - 5 | 6.95 µM | 10.7 µM | – | –
8.8 µM | O=C(c1cc2c([nH]c3ccccc32)c(-c2ccccc2)n1)N1CCN(Cc2ccccc2)CC1 | 1.2 | 12.6 µM | – | 2.3 | 1.8 | – | 28.9 µM | 3.3 | – | 16.4 µM | 24.3 µM | – | –
6.9 µM | COc1cccc(N2CCN(C(=O)c3cc4c([nH]c5ccccc54)c(-c4ccccc4)n3)CC2)c1 | 71 | 1.9 µM | 2.8 µM | 108 | 42.3 | 73.3 | 205 µM | 29.7 | 2 - 5 | 4.85 µM | 2.89 µM | 4 | 4
4 µM | O=C(c1cc2c([nH]c3ccccc32)c(-c2ccccc2)n1)N1CCN(c2ccccc2F)CC1 | > 33.6 | 2.8 µM | 9.4 µM | > 179 | > 144 | > 53.2 | > 500 µM | > 125 | – | 3.47 µM | 14.9 µM | – | –
5.7 µM | Cc1ccc(N2CCN(C(=O)c3cc4c([nH]c5ccccc54)c(-c4ccccc4)n3)CC2)cc1 | > 51.9 | 3.3 µM | 6.2 µM | > 152 | > 102 | > 80.6 | > 500 µM | > 87.7 | 2 - 5 | 4.91 µM | 9.63 µM | – | –
– | O=C(c1cc2c([nH]c3ccccc32)c(-c2ccccc2)n1)N1CCN(c2ccncc2)CC1 | 1.2 | – | – | – | 1.2 | – | 78.7 µM | – | – | 68.5 µM | 66.7 µM | – | –
11.9 µM | O=C(c1cc2c([nH]c3ccccc32)c(-c2ccccc2)n1)N1CCN(c2ccccn2)CC1 | > 14.7 | 5.1 µM | – | > 98 | > 66.7 | – | > 500 µM | > 42 | – | 7.5 µM | 34 µM | – | –
– | O=C(c1cc2c([nH]c3ccccc32)c(-c2ccccc2)n1)N1CCN(c2ccc(Cl)cc2)CC1 | > 15.2 | – | – | – | > 12.9 | – | > 500 µM | – | – | 38.6 µM | 33 µM | – | –
8 µM | COc1ccccc1N1CCN(C(=O)c2cc3c([nH]c4ccccc43)c(-c3ccccc3)n2)CC1 | 61.1 | 2.3 µM | 4.9 µM | 89 | 58.7 | 41.8 | 205 µM | 25.6 | 2 - 5 | 3.49 µM | 3.35 µM | 4 | 4
7.3 µM | O=C(c1cc2c([nH]c3ccccc32)c(-c2ccccc2)n1)N1CCN(c2ccccc2)CC1 | 3 | 12.5 µM | 4.5 µM | 3 | 2.3 | 8.5 | 38.1 µM | 5.2 | – | 16.3 µM | 12.5 µM | – | –
22.3 µM | O=C(c1cc2c([nH]c3ccccc32)c(-c2ccccc2)n1)N1CCN(c2ccc(F)cc2)CC1 | > 35.5 | 12.6 µM | 11.3 µM | > 39.7 | > 28.6 | > 44.2 | > 500 µM | > 22.4 | – | 17.5 µM | 14.1 µM | – | –
8.5 µM | O=C(c1cc2c([nH]c3ccccc32)c(-c2ccccc2)n1)N1CCN(c2ccccc2Cl)CC1 | > 31.8 | 5.8 µM | 12.2 µM | > 86.2 | > 71.6 | > 41 | > 500 µM | > 58.8 | – | 6.98 µM | 15.7 µM | – | –
6.8 µM | O=C(c1cc2c([nH]c3ccccc32)c(-c2ccccc2)n1)N1CCN(c2cccc(Cl)c2)CC1 | 1.2 | 10.2 µM | 3.3 µM | 1.8 | 1.4 | 5.6 | 18.4 µM | 2.7 | – | 13.2 µM | 15.9 µM | – | –
6.4 µM | CCCCCCCCCCCCCCCCOP(=O)([O-])OCC[N+](C)(C)C [MILTEFOSINE] | – | 2.8 µM | 4.8 µM | – | – | – | – | – | – | 3.12 µM | 12.6 µM | – | –
23.7 µM | N=C(N)c1ccc(OCCCCCOc2ccc(C(=N)N)cc2)cc1 [PENTAMIDINE] | – | 1.6 µM | 2.7 µM | – | – | – | – | – | – | 6.4 µM | 8.31 µM | – | –
